Legend:
Type in all cases: functional, organism-based
[1] = system: Pseudomonas aeruginosa; experiment: Susceptibility testing against Pseudomonas aeruginosa PAE_NUH06; S=Susceptible
In short: (§1)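 Disk diffusion susceptibility profiling against a panel of empirically used antipseudomonal antibiotics. Each strain was categorised as susceptible (S) or intermediate (I).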

[2] = system: Pseudomonas aeruginosa; experiment: Susceptibility testing against Pseudomonas aeruginosa PAE_NUH22; S=Susceptible; in short: as §1
[3] = system: Pseudomonas aeruginosa; experiment: Susceptibility testing against Pseudomonas aeruginosa PAE_NUH04; S=Susceptible; in short: as §1
[4] = system: Pseudomonas aeruginosa; experiment: Susceptibility testing against Pseudomonas aeruginosa PAE_NUH05; S=Susceptible; in short: as §1
[5] = system: Pseudomonas aeruginosa; experiment: Susceptibility testing against Pseudomonas aeruginosa PAE_NUH25; S=Susceptible; in short: as §1
[6] = system: Pseudomonas aeruginosa; experiment: Susceptibility testing against Pseudomonas aeruginosa PAE_NUH23; S=Susceptible; in short: as §1
[7] = system: Pseudomonas aeruginosa; experiment: Susceptibility testing against Pseudomonas aeruginosa PAE_NUH01; R=Resistant
In short: (§2)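 Disk diffusion susceptibility profiling of P. aeruginosa reference and clinical isolates against empirically used antipseudomonal antibiotics. Each isolate was categorised as susceptible, intermediate or resistant.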

[8] = system: Pseudomonas aeruginosa; experiment: Susceptibility testing against Pseudomonas aeruginosa PAE_NUH07; R=Resistant; in short: as §2
[9] = system: Pseudomonas aeruginosa; experiment: Susceptibility testing against Pseudomonas aeruginosa PAE_NUH19; S=Susceptible; in short: as §1
[10] = system: Pseudomonas aeruginosa; experiment: Susceptibility testing against Pseudomonas aeruginosa PAE_NUH24; S=Susceptible; in short: as §1
[11] = system: Pseudomonas aeruginosa; experiment: Susceptibility testing against Pseudomonas aeruginosa PAE_NUH17; S=Susceptible; in short: as §1
[12] = system: Pseudomonas aeruginosa; experiment: Susceptibility testing against Pseudomonas aeruginosa PAE_NUH20; S=Susceptible; in short: as §1
[13] = system: Pseudomonas aeruginosa; experiment: Susceptibility testing against Pseudomonas aeruginosa ATCC 27853; S=Susceptible; in short: as §1
[14] = system: Pseudomonas aeruginosa; experiment: Susceptibility testing against Pseudomonas aeruginosa PAE_NUH02; R=Resistant; in short: as §2
[15] = system: Pseudomonas aeruginosa; experiment: Susceptibility testing against Pseudomonas aeruginosa PAE_NUH21; S=Susceptible; in short: as §1
[16] = system: Pseudomonas aeruginosa; experiment: Susceptibility testing against Pseudomonas aeruginosa PAE_NUH03; S=Susceptible; in short: as §1
[17] = system: Pseudomonas aeruginosa; experiment: Susceptibility testing against Pseudomonas aeruginosa PAE_NUH18; S=Susceptible; in short: as §1
[18] = system: Pseudomonas aeruginosa; experiment: Susceptibility testing against Pseudomonas aeruginosa ATCC 27853; R=Resistant; in short: as §2
[19] = system: Pseudomonas aeruginosa; experiment: Susceptibility testing against Pseudomonas aeruginosa PAE_NUH05; R=Resistant; in short: as §2
[20] = system: Pseudomonas aeruginosa; experiment: Susceptibility testing against Pseudomonas aeruginosa PAE_NUH06; R=Resistant; in short: as §2
[21] = system: Pseudomonas aeruginosa; experiment: Susceptibility testing against Pseudomonas aeruginosa PAE_NUH18; R=Resistant; in short: as §2
[22] = system: Pseudomonas aeruginosa; experiment: Susceptibility testing against Pseudomonas aeruginosa PAE_NUH21; I=Intermediate; in short: as §1
[23] = system: Pseudomonas aeruginosa; experiment: Susceptibility testing against Pseudomonas aeruginosa PAE_NUH24; I=Intermediate; in short: as §2
[24] = system: Pseudomonas aeruginosa; experiment: Susceptibility testing against Pseudomonas aeruginosa PAE_NUH04; R=Resistant; in short: as §2
[25] = system: Pseudomonas aeruginosa; experiment: Susceptibility testing against Pseudomonas aeruginosa PAE_NUH25; R=Resistant; in short: as §2
[26] = system: Pseudomonas aeruginosa; experiment: Susceptibility testing against Pseudomonas aeruginosa PAE_NUH03; R=Resistant; in short: as §2
[27] = system: Pseudomonas aeruginosa; experiment: Susceptibility testing against Pseudomonas aeruginosa PAE_NUH22; I=Intermediate; in short: as §1
[28] = system: Pseudomonas aeruginosa; experiment: Susceptibility testing against Pseudomonas aeruginosa PAE_NUH23; I=Intermediate; in short: as §2
[29] = system: Pseudomonas aeruginosa; experiment: Susceptibility testing against Pseudomonas aeruginosa PAE_NUH19; R=Resistant; in short: as §2

## CCN1CCN(C(=O)N[C@@H](C(=O)N[C@@H]2C(=O)N3[C@@H]2SC(C)(C)[C@@H]3C(=O)O)c2ccccc2)C(=O)C1=O.C[C@]1(Cn2ccnn2)[C@H](C(=O)O)N2C(=O)C[C@H]2S1(=O)=O
[1]
  Activity: Susceptible
[2]
  Activity: Susceptible
[3]
  Activity: Susceptible
[4]
  Activity: Susceptible
[5]
  Activity: Susceptible
[6]
  Activity: Susceptible
[7]
  Activity: Resistant
[8]
  Activity: Resistant
[9]
  Activity: Susceptible
[10]
  Activity: Susceptible
[11]
  Activity: Susceptible
[12]
  Activity: Susceptible
[13]
  Activity: Susceptible
[14]
  Activity: Resistant
[15]
  Activity: Susceptible
[16]
  Activity: Susceptible
[17]
  Activity: Susceptible

## O=C(N[C@H](CO)[C@H](O)c1ccc([N+](=O)[O-])cc1)C(Cl)Cl
[18]
  Activity: Resistant
[19]
  Activity: Resistant
[20]
  Activity: Resistant
[7]
  Activity: Resistant
[8]
  Activity: Resistant
[21]
  Activity: Resistant
[22]
  Activity: I
[23]
  Activity: I
[24]
  Activity: Resistant
[11]
  Activity: Susceptible
[25]
  Activity: Resistant
[12]
  Activity: Susceptible
[26]
  Activity: Resistant
[14]
  Activity: Resistant
[27]
  Activity: I
[28]
  Activity: I
[29]
  Activity: Resistant

From ChEMBL document CHEMBL1143542, “Structure-activity relationships of bivalent aminoglycosides and evaluation of their microbiological activities” (2005)
